EP2 antag = human EP2 receptor antagonists, primary screen, TR-FRET cAMP, C6 glioma cells; Prostaglandin E2 receptor EP2 subtype (Homo sapiens), P43116; C6 glioma cells expressing human EP2; cells stimulated with saturating PGE2; inhibition, % at 25 µM; 260,000 tested, 0.52% active;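 active means percent inhibition above 40 after rounding to a whole number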;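 further: rat C6 glioma host cells with rolipram phosphodiesterase inhibitor present; the protocol text gives 20 µM as final concentration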
OX1R antag-1 = antagonists of human orexin 1 receptor (OX1R). OX1R-expressing cells, FRET antagonist read-out. inhibition, % at 6.6 µM. 330,000 tested, 1.8% active; in the data active means inhibition mostly above about 38%, no sharp cut-off; inactive means mostly below about 40%
Target sequence (O43613 whole entry, looked up): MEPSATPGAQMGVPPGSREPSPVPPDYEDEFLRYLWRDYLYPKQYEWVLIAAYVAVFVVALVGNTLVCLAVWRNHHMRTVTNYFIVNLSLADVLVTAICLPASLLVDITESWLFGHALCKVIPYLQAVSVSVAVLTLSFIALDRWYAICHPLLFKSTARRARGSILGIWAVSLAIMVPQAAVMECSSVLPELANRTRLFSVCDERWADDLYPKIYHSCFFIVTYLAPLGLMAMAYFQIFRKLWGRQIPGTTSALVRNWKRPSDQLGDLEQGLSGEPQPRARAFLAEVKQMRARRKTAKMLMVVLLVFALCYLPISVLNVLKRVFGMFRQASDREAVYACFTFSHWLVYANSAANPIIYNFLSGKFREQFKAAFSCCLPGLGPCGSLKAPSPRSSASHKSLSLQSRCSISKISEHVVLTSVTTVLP
GPR7 antagonist = GPR7 receptor antagonists, primary screen, cell-based, fluorescence, single concentration. Neuropeptides B/W receptor type 1 (Homo sapiens), P48145. GPR7-expressing cells, fluorescence antagonist assay. inhibition, % at 4.4 µM. 290,000 tested, 1.1% active. AID 1861, 2009; in the data active means inhibition above about 16%, passing the limit was not always enough;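 further: cells stimulated with the agonist NPW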
CHO parental Ca = ATP-evoked calcium signal inhibitors, parental CHO, primary screen, counter-screen for OX1R antagonist project, cell-based, fluorescence, Fluo-8 calcium dye; parental CHO-K1, ATP-induced calcium, Fluo-8 fluorescence; inhibition, % at 5.6 µM; 330,000 tested, 0.63% active;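 active means inhibition above that plate's mean sample inhibition plus 3 SD, cut at about 26% in these data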
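Test system: untransfected parental CHO cell line. Compound: one dose, 5.6 µM nominal. Detection: intracellular calcium via Fluo-8 no-wash fluorescent dye. Measure: % inhibition. Benchmarks: ATP-challenged DMSO wells low, unchallenged DMSO wells high.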
OX1R antag-2 = OX1R (HCRTR1) antagonists, primary screen, fluorescence, CHO/OX1R cells, Fluo-8 calcium, orexin A; Orexin/Hypocretin receptor type 1 (Homo sapiens), O43613; Fluo-8 calcium fluorescence; inhibition, % at 5 µM; 330,000 tested, 0.43% active;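 active means inhibition above its plate's threshold, mean inhibition of all tested compounds on the plate plus 3 SD, cut at about 37% in these data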
EP2 modulator = EP2 receptor modulators, cAMP readout, primary screen, cell-based, HTRF cAMP, PGE2 stimulation; Prostaglandin E2 receptor EP2 subtype (Homo sapiens), P43116; EP2-expressing cells, cAMP HTRF FRET, PGE2 co-stimulation; induction, % at 25 µM; 260,000 tested, 0.83% active;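 active means compounds whose cAMP rise, as percent of the full-agonist control response, exceeds 60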;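 further: rat C6 glioma line stably carrying human EP2 under a CMV promoter; the protocol text gives 20 µM as final concentration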
EP2 cAMP induct = cAMP induction in EP2, EP4, beta2-AR and parental cells, confirmation, counter-screen for EP2 modulator project, cell-based, five parallel assays, C6 glioma, HEK293. calls only at 20 µM (by protocol). cAMP HTRF induction; plus low (about EC15) PGE2 agonist. 1,300 tested, 47% active. shares compounds with EP2 modulator. AID 1080, 2008;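 active means cAMP induction above 50% in the main assay while under 30% in all four parallel counter assays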;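 further: rat C6 glioma cells stably expressing human EP2 receptor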
Hits are given with their value. The list is not random: actives were taken first. Their share in the collection is about 3.7%.

`CCOC(=O)c1c(NC(=O)c2cccs2)sc2c1CCN(C(=O)OCC)C2` gave EP2 antag inactive, OX1R antag-1 inactive, GPR7 antagonist inactive, CHO parental Ca inactive, OX1R antag-2 inactive, EP2 modulator inactive and EP2 cAMP induct active.
`Cc1cc(C)nc(NC(=O)c2ccc(C)c([N+](=O)[O-])c2)n1` gave EP2 antag inactive, OX1R antag-1 inactive, GPR7 antagonist inactive, CHO parental Ca inactive, OX1R antag-2 inactive and EP2 modulator inactive.
For CCOc1ccc(N/C(SCc2cccc([N+](=O)[O-])c2)=C(/C#N)C(N)=O)cc1 the results were EP2 antag inactive, OX1R antag-1 inactive, GPR7 antagonist inactive, CHO parental Ca inactive, OX1R antag-2 inactive and EP2 modulator inactive.
For C=C1CCC2C(CC2(C)C)C(=C)CC/C1=N/O (stereo unspecified) the results were EP2 antag inactive, EP2 modulator inactive and EP2 cAMP induct inactive.
Screening Cc1ccc(-c2noc(C3CCN(S(=O)(=O)c4ccc5c(c4)OCCO5)CC3)n2)o1 returned EP2 antag inactive, OX1R antag-1 inactive, GPR7 antagonist inactive, CHO parental Ca inactive, OX1R antag-2 inactive and EP2 modulator inactive.
Screening O=C(/C(=C/O)N=Nc1ccccc1)c1ccc(Cl)cc1 returned EP2 antag inactive, OX1R antag-1 inactive, GPR7 antagonist inactive, CHO parental Ca inactive, OX1R antag-2 inactive, EP2 modulator 73 and EP2 cAMP induct active.
`O=C(c1ccccc1)N1N=C(c2ccccc2)CC1c1ccccc1O` (stereo unspecified) gave EP2 antag inactive, OX1R antag-1 inactive, GPR7 antagonist inactive, CHO parental Ca inactive, OX1R antag-2 inactive, EP2 modulator 85 and EP2 cAMP induct active.
O=C1[C@@H]2C(Cc3ccc(O)cc3)NC3(C(=O)Nc4ccc(F)cc43)[C@@H]2C(=O)N1c1ccccc1 (stereo partly specified) was read as EP2 antag inactive, OX1R antag-1 inactive, GPR7 antagonist inactive, CHO parental Ca inactive, OX1R antag-2 inactive and EP2 modulator inactive.
For Cc1ccc(-c2csc3ncnc(N4CCc5ccccc5C4)c23)cc1 the results were EP2 antag inactive, OX1R antag-1 inactive, GPR7 antagonist inactive, CHO parental Ca inactive, OX1R antag-2 inactive, EP2 modulator 70 and EP2 cAMP induct inactive.
For NS(=O)(=O)c1ccc(NCc2cnc3ccccc3n2)cc1 the results were EP2 antag inactive, EP2 modulator 71 and EP2 cAMP induct inactive.
Screening Cc1ccccc1CN(C)CC(=O)Nc1ccccc1Oc1ccccc1 returned EP2 antag inactive, OX1R antag-1 inactive, GPR7 antagonist inactive, CHO parental Ca inactive, OX1R antag-2 inactive, EP2 modulator 68 and EP2 cAMP induct active.
`COc1ccc(C(=O)COC(=O)C(CCSC)NS(=O)(=O)c2ccc(Cl)cc2)cc1` (stereo unspecified) gave EP2 antag inactive, OX1R antag-1 inactive, GPR7 antagonist inactive, CHO parental Ca inactive, OX1R antag-2 inactive, EP2 modulator 70 and EP2 cAMP induct inactive.
`O=C(O)CCCCCNS(=O)(=O)c1cccc2nsnc12` gave EP2 antag inactive, OX1R antag-1 inactive, GPR7 antagonist inactive, CHO parental Ca inactive, OX1R antag-2 inactive and EP2 modulator inactive.
`CC(C)OC(=O)c1c(NC(=O)CCn2nnc3ccccc32)sc2c1CCCC2` gave EP2 antag inactive, OX1R antag-1 inactive, GPR7 antagonist inactive, CHO parental Ca inactive, OX1R antag-2 inactive, EP2 modulator inactive and EP2 cAMP induct inactive.
Screening Cc1ccc(-n2c(P(C)(=O)O)nc3ccccc32)cc1 returned EP2 antag inactive, OX1R antag-1 inactive, GPR7 antagonist inactive, CHO parental Ca inactive, OX1R antag-2 inactive and EP2 modulator inactive.
For O=C(CO/N=C/c1ccccc1)N1c2ccccc2Oc2ccccc21 the results were EP2 antag inactive, OX1R antag-1 inactive, GPR7 antagonist inactive, CHO parental Ca inactive, OX1R antag-2 inactive, EP2 modulator 66 and EP2 cAMP induct inactive.
For N#Cc1sc2nc(N3CCCCC3)c3c(c2c1N)CCCC3 the results were EP2 antag inactive, OX1R antag-1 inactive, GPR7 antagonist inactive, CHO parental Ca inactive, OX1R antag-2 inactive, EP2 modulator 73 and EP2 cAMP induct active.
`COc1ccc(N(C=O)C(=S)SC)cc1` gave EP2 antag inactive, OX1R antag-1 inactive, GPR7 antagonist inactive, CHO parental Ca inactive, OX1R antag-2 inactive and EP2 modulator inactive.
`COc1ccc(S(=O)(=O)N2CCCN(S(=O)(=O)c3ccc(OC)cc3C)CC2)c(C)c1` gave EP2 antag inactive, OX1R antag-1 inactive, GPR7 antagonist inactive, CHO parental Ca inactive, OX1R antag-2 inactive and EP2 modulator inactive.
Screening Cc1sc(NC(=O)Cc2ccc3c(c2)OCO3)nc1-c1ccc2c(c1)CCN2C(=O)c1cccc(F)c1 returned EP2 antag inactive, OX1R antag-1 inactive, GPR7 antagonist inactive, CHO parental Ca inactive, OX1R antag-2 inactive, EP2 modulator 72 and EP2 cAMP induct inactive.
Screening Cc1cc(OCc2cc(C(=O)N3CCN(CC4CC4)CC3)no2)cc(C)c1Cl returned OX1R antag-1 inactive, GPR7 antagonist inactive, CHO parental Ca inactive and OX1R antag-2 inactive.
Screening CC(=O)c1ccc(NC(=O)/C(Cl)=C/c2ccccc2)cc1 returned EP2 antag inactive, OX1R antag-1 inactive, GPR7 antagonist inactive, CHO parental Ca 42.3, OX1R antag-2 inactive and EP2 modulator inactive.
For COC(=O)c1c(NC(=S)NN2CCOCC2)sc2c1CCCC2 the results were EP2 antag inactive, OX1R antag-1 inactive, GPR7 antagonist inactive, CHO parental Ca inactive, OX1R antag-2 inactive, EP2 modulator inactive and EP2 cAMP induct inactive.
CN(CC(=O)Nc1ccc2c(c1)CCC2)CC(=O)Nc1ccccc1Br was read as EP2 antag inactive, OX1R antag-1 40, GPR7 antagonist inactive, CHO parental Ca inactive, OX1R antag-2 inactive and EP2 modulator inactive.
Screening CCOC(=O)c1c(NC(=O)c2cccs2)sc(C)c1CC returned EP2 antag inactive, OX1R antag-1 inactive, GPR7 antagonist inactive, CHO parental Ca inactive, OX1R antag-2 inactive, EP2 modulator inactive and EP2 cAMP induct inactive.
For Cc1cc(C(=O)Nc2cccc(/C=C/C(=O)O)c2)c(C)o1 the results were EP2 antag inactive, OX1R antag-1 inactive, GPR7 antagonist inactive, CHO parental Ca inactive, OX1R antag-2 inactive, EP2 modulator 99 and EP2 cAMP induct active.
Cc1ccc(-n2nc3c(=S)[nH]nc(C)c3c2C)cc1 was read as OX1R antag-1 inactive, GPR7 antagonist inactive, CHO parental Ca inactive, OX1R antag-2 inactive, EP2 modulator 81 and EP2 cAMP induct inactive.
For C=CCn1c(=O)c2ccccc2n2c(SCC(=O)NCCc3ccccc3)nnc12 the results were EP2 antag inactive, OX1R antag-1 inactive, GPR7 antagonist inactive, CHO parental Ca inactive, OX1R antag-2 inactive and EP2 modulator inactive.
`COc1ccccc1-c1nc2c3ccccc3nc(=S)n2[nH]1` gave OX1R antag-1 inactive, GPR7 antagonist inactive, CHO parental Ca inactive and OX1R antag-2 inactive.
Screening CCCc1cc(=O)[nH]c(SCC(=O)N2CCC(C(=O)OCC)CC2)n1 returned EP2 antag inactive, OX1R antag-1 inactive, GPR7 antagonist inactive, CHO parental Ca inactive, OX1R antag-2 inactive, EP2 modulator 68 and EP2 cAMP induct inactive.

Screening results deposited in PubChem by several laboratories.
